# Bioassay records (PubChem)
# TAAR1 agonist: agonists of human TAAR1; CHO RD-HGA16 TAAR1, Fluo-8 calcium fluorescence; vehicle wells 0%, saturating PEA agonist 100%; activation, % at 3 µM; 360,000 compounds, 0.99% hits; AID 624467;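 active = activation above the mean activation of all test compounds in the run plus 3 SD, cut at about 38% in these data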
#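 System: CHO RD-HGA16 cells carrying human TAAR1 plus Gα16; Incubation: 17-24 h seeding, 75 min 37 °C dye, 30 min RT; Measured by: Fluo-8 fluorescence, 5 s baseline then 140 s kinetic read; Control set: DMSO and PEA EC100; Replication: single well for each compound.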
# OX1R antag-1: blocks the human orexin 1 receptor. O43613. CHO/OX1R cells, Fluo-8 calcium fluorescence, orexin A. inhibition, % at 5 µM. 330,000 compounds, 0.43% hits;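 active = inhibition above its plate's threshold, mean inhibition of all tested compounds on the plate plus 3 SD, cut at about 37% in these data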;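 note: 0% = orexin A challenge wells and 100% = SB-334867-A antagonist wells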
# Target sequence (O43613 whole entry, looked up): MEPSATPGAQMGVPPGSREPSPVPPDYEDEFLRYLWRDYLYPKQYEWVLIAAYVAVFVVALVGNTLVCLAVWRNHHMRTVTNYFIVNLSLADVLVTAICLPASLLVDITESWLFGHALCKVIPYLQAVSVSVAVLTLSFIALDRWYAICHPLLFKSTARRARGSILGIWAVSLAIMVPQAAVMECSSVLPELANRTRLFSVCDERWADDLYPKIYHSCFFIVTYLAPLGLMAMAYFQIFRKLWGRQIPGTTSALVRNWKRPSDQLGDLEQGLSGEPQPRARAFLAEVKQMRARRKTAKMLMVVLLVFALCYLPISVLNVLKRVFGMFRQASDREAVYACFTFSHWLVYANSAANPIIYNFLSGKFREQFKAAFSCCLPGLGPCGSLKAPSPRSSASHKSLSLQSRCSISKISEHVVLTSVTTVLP
# OX1R antag-2: antagonists of human orexin 1 receptor (OX1R); O43613; OX1R-expressing cells, FRET antagonist read-out; inhibition, % at 6.6 µM; 330,000 compounds, 1.8% hits; AID 485270; in the data active = inhibition mostly above about 38%, no sharp cut-off; inactive = mostly below about 40%;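 note: 0% = agonist challenge alone and 100% = reference antagonist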
# CHO parental Ca: signal in parental CHO cells, OX1R antagonist counter-screen | parental CHO-K1, ATP-induced calcium, Fluo-8 fluorescence | inhibition, % at 5.6 µM | 330,000 compounds, 0.63% hits | AID 463079;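 active = inhibition above that plate's mean sample inhibition plus 3 SD, cut at about 26% in these data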;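 note: 0% = ATP-challenged DMSO wells and 100% = DMSO wells without ATP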
#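 Assay system: parental CHO cells; Read-out basis: percent inhibition of ATP-evoked calcium rise, normalized to controls; Benchmarks: ATP and no-ATP DMSO wells; Compound dosing: single nominal dose of 5.6 µM per compound; Signal: Fluo-8 calcium dye fluorescence; Also added: ATP as calcium-mobilizing challenge; Repeats: singlicate.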
# TAAR1 antag: human TAAR1 antagonism; CHO RD-HGA16 TAAR1, Fluo-8 calcium fluorescence, antagonist; inhibition, % at 3 µM; 360,000 compounds, 1.5% hits; AID 624466;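 active = inhibition above a per-plate cutoff, the mean inhibition of test compounds on that plate plus 3 SD, cut at about 49% in these data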;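 note: 0% = DMSO plus EC80 beta-PEA response and 100% = DMSO alone without agonist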
#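 System: RD-HGA16 CHO cells with stable hTAAR1 and Gα16 | Probe or stimulus: EC80 β-phenethylamine stimulus | Dosing: 3 µM, single point | Times: Dye loading 75 min at 37 °C, then 30 min room temperature | Measured by: Fluo-8 calcium-sensitive fluorescence | Read-out basis: % inhibition of agonist calcium response | Replicates: n of 1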
# * marks the source's active call; other numbers are inactive results; . = no result given. Rows were chosen to be rich in hits. Some 3.9% of all compounds tested hit in one or more screens of this group.
SMILES,TAAR1 agonist,OX1R antag-1,OX1R antag-2,CHO parental Ca,TAAR1 antag
CCNc1cc(N2CCN(C)CC2)ccc1[N+](=O)[O-],3.9,-14.8,50.6*,-12.2,-15.9
COc1ccc(/C=N\N=C(N)N)cc1,21.2,-3.2,34.1,-7.2,4.7
Cc1nc2cc(C(F)(F)F)ccc2n1C1CCN(Cc2nnnn2Cc2cccs2)CC1,28.1,43.4*,-1.0,61.3*,30.6
CCC(C)(O)C(=O)OC1C(=O)OC2CC3C(C)=CC(O)C(O)C3(C)C3C4(O)OCC23C1C(C)C4O (stereo not drawn),1.6,.,.,.,-16.7
CC(C)=CCc1c(O)cc2c(c1O)C(=O)CC(c1ccc(O)cc1)O2 (stereo not drawn),41.9*,9.8,-2.7,23.2,19.2
CN1C(=O)C(c2ccc([N+](=O)[O-])cc2[N+](=O)[O-])C(=O)N(C)C1=O,6.3,-13.2,43.9*,-1.3,6.3
O=C(CSC1c2ccccc2-c2ccccc21)N/N=C/c1ccccc1C(=O)O,7.4,-1.0,53.6*,4.9,1.4
NC1=Nc2ccccc2Oc2ccccc21,39.6*,-43.8,15.2,-14.8,16.2
NC(=O)c1ccc(N=Nc2c(O)[nH]c(=O)[nH]c2=O)cc1,.,-3.4,25.6,-9.6,.
O=S(=O)(c1ccc(Cl)cc1)N1Cc2ccc(Br)cc2-n2nncc2C1,0.8,.,.,.,-3.5
c1ccc(CCNCc2cccs2)cc1,38.9*,.,.,.,-1.8
Oc1c(Br)c(Br)c(Br)c(Br)c1Br,.,7.0,37.1*,-7.5,.
O=C1NC(=S)N(c2ccc(F)cc2)C(=O)/C1=C/c1ccco1,.,-6.6,1.6,-4.3,.
COC1CCCCC1NCCc1ccccc1 (stereo not drawn),38.0*,-21.0,22.8,-17.9,-22.4
COc1ccc(CCNC2CCCCCC2)cc1,4.4,-19.1,14.3,-9.9,2.0
O=c1[nH]c(O)c(N=Nc2ccc(SC(F)F)cc2)c(=O)[nH]1,-0.5,4.3,42.0*,-1.0,-17.8
Cc1ccc(C[n+]2c(-c3ccc(C)cc3)cc(-c3ccc(C)cc3)cc2-c2ccc(C)cc2)cc1,.,96.5*,-5.4,98.3*,.
CC[C@]12CCN(CC3(O)CC3)C(Cc3ccc(O)cc31)C2(C)C,1.3,.,.,.,-9.5
C[C@@]12CC[C@@H](c3cc4c(cc3C1)OCO4)N2c1ccccc1,5.4,.,.,.,9.3
O=P(OCCCl)(OCCCl)OCCCl,0.0,.,.,.,2.2
CN1CCN(c2ccc([N+](=O)[O-])c(N/N=C3\CN4CCC3CC4)c2)CC1,4.8,5.3,56.0*,8.5,10.2
CC(=O)N1CCN(CC(=O)Nc2ccc(C#N)c(Cl)c2)CC1,1.3,-11.1,15.9,-6.3,11.1
CCOc1cc2c(cc1OCC)-n1cccc1C(c1ccc(C(C)C)cc1)NC2 (stereo not drawn),25.4,8.4,15.6,56.5*,-7.9
NC(N)=N/N=C/c1ccc(N(c2ccccc2)c2ccccc2)cc1,77.2*,29.4,12.9,25.0,12.2
CCN(CC)C(=O)c1ccc(NC(=O)c2ccc(-n3cncn3)c([N+](=O)[O-])c2)cc1,0.5,-15.2,63.9*,-5.0,-10.7
SMILES,TAAR1 agonist,OX1R antag-1,OX1R antag-2,CHO parental Ca,TAAR1 antag
O=P(Nc1ccccc1)(Nc1ccccc1)Oc1ccccc1,15.0,-19.9,13.8,-18.6,40.9
CCN(CC)C(=O)c1ccc(NC(=O)c2cccc(C(F)(F)F)c2)cc1,0.6,-20.6,31.4,7.5,19.4
COC1CC2C=C(C)C=CC=CC(=O)NC(c3ccccc3)CC=CCCC(O)CC(=O)C2=C1O (stereo not drawn),7.1,.,.,.,84.0*
O=C(COC(=O)c1cc(Br)cc(Br)c1O)NC12CC3CC(CC(C3)C1)C2,-0.2,.,.,.,27.1
O=P(Nc1ccccc1)(Nc1ccccc1)Oc1cccc(Cl)c1,13.7,2.0,1.2,-15.9,52.3*
CCN(CC)S(=O)(=O)c1ccc(C)c(NCC(=O)Nc2ccc(C#N)c(Cl)c2)c1,13.7,33.1,16.7,56.4*,26.3
Fc1ccc2nc(-c3ccc(CN4CCC(n5nnc6ccccc65)CC4)cc3)c(-c3ccccc3)nc2c1,-0.8,.,.,.,45.0
CN1C2CCC1C(C(=O)Oc1ccccc1)C(c1ccc(Cl)cc1)C2 (stereo not drawn),3.5,.,.,.,14.9
O=C1NC(=S)N(c2ccc(Cl)cc2)C(=O)/C1=C/N1CCN(C(=O)c2ccco2)CC1,38.5*,7.8,14.5,14.4,4.9
CN1CCN(c2ccc([N+](=O)[O-])c(Sc3nncn3C)c2)CC1,3.5,-1.7,45.1,-2.6,7.0
